CHT PAM: allosterically activates the human high affinity choline transporter; Q9GZV3; CHT-expressing cells, membrane potential dye, choline EC20; stronger effect = higher value; LV-AA mutant CHT in HEK293 cells; B-score at 10 µM; 310,000 compounds, 0.49% hits;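 active = initial fluorescence not abnormally high and integrated response B-score, plate-corrected, over 3 SD above library mean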
Target sequence (Q9GZV3 whole entry, looked up): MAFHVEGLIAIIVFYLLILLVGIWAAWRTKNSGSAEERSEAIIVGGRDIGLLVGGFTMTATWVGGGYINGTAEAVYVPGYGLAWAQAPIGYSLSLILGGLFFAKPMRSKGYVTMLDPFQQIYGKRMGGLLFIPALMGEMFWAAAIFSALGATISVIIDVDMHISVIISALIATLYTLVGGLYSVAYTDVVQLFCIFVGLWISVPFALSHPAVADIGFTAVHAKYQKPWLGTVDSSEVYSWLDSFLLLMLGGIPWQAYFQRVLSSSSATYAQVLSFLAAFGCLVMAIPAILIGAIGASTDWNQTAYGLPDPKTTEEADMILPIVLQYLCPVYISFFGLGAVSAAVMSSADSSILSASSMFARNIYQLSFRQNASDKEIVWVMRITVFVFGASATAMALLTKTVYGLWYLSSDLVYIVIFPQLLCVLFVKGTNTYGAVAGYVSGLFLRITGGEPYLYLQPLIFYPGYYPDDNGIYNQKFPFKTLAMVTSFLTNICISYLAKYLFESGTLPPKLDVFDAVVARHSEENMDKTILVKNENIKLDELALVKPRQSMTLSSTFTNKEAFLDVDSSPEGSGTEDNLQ
CHT block: human CHT choline transport inhibition | Q9GZV3 | B-score at 10 µM | CHT-expressing cells, membrane potential dye, choline response; stronger effect = lower value | 310,000 compounds, 0.86% hits;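 active = B-score over 3 SD under the library average, and starting fluorescence ratio not unusually high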;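 also: choline stimulus applied at its EC90 after an EC20 pre-addition; B-score computed on integrated fluorescence ratio after choline addition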
T cruzi inh: blocks replication of Trypanosoma cruzi. T. cruzi beta-gal in NIH3T3, luminescence, 90 h. inhibition, % (concentration not given with the values). 300,000 compounds, 1.4% hits;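 active = mean inhibition across valid replicates above about 55%, limit read from the data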;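 also: signal also drops with host cell toxicity which is not excluded here; higher percent means less beta-gal luminescence so fewer parasites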
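System: Mouse NIH/3T3 fibroblasts infected with β-gal-expressing T. cruzi Tulahuen C4 | Quantity: NIH/3T3 cells, 5,000 per well | Reagent: 5000 reporter trypomastigotes per well | Dosing: Compound pinned at 50 nL/well, DMSO | Schedule: 3 h host attachment, then at least 90 h co-culture | Detection: GalScreen luminescence, 60 min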
PolyA inh: inhibitors of polyadenylation in S. cerevisiae | AID 1875 | 300,000 compounds, 0.02% hits | activity score, % at 12 µM | S. cerevisiae SKY197-pL101 polyadenylation reporter, beta-gal luminescence; efflux-impaired pdr1/pdr3 knockout yeast; score 100 = 6 SD above DMSO;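 active = lowest replicate activity score at least 50, where 100 means six control SD above control mean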;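 also: yeast exposed to compound for 9 h at 30 °C; higher score means more reporter readthrough which indicates perturbed polyadenylation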
Hits are given with their value; . = inactive; / = no result given. Hits are enriched below; roughly 2.6% of the tested compounds scored in any of these assays.

SMILES	CHT PAM	CHT block	T cruzi inh	PolyA inh
CNS(=O)(=O)c1cccc(C(=O)OCc2cc(=O)oc3c(C)c(O)ccc23)c1	.	-6.3	.	.
Cc1ccc(-c2c[n+](CC(=O)c3cccs3)c3n2CCC3)cc1	.	.	.	.
O=C(Nc1ccc(N2CCN(C(=O)c3ccc(Cl)cc3)CC2)cc1)c1ccc([N+](=O)[O-])o1	/	/	93	.
CCCCCCCC#Cc1ccccc1/C=N/S(=O)c1ccc(C)cc1 (stereo not given)	.	.	/	/
CCC(CC)C(=O)Nc1nnc(CCc2ccccc2)s1	.	.	.	.
CN=c1scc(-c2ccc(OC)cc2)n1/N=C(\C)c1cccnc1	.	.	58	/
CCn1c2ccccc2c2n[nH]c(=S)nc21	.	.	.	.
COc1ccccc1NC(=S)N(Cc1ccc(C)cc1)Cc1ccccn1	.	.	55	.
C=CCOc1ccc(/C=N\NC(N)=S)cc1	.	.	64	.
O=C(NC(c1ccccc1)c1cc(Cl)c2cccnc2c1O)c1cccnc1 (stereo not given)	.	.	58.1	.
Cc1nc(Cc2nnc(SCC(=O)Nc3c(C)cccc3C)o2)cs1	.	.	.	.
COC(=O)CSc1nc2ccc(NC(=O)c3ccccc3C(=O)N3CCOCC3)cc2s1	.	.	.	.
NC(=O)CC(NC(=O)c1ccc(Br)cc1)c1ccc(NC2CCCCCCC2)c([N+](=O)[O-])c1 (stereo not given)	.	.	.	.
COc1ccc(OCCOCCN2CCc3ccccc3C2)cc1	.	.	58	.
CCOc1ccc(N(CC(=O)Nc2cc(Cl)ccc2C)S(C)(=O)=O)cc1	.	.	.	.
O=C1c2ccccc2S(=O)(=O)c2cc(C(=O)N3CCN(C(=O)c4ccccc4)CC3)ccc21	.	.	.	.
C=CCOc1ccc(/C=C2\SC(=S)N(NS(=O)(=O)c3ccccc3)C2=O)cc1	.	-6.16	.	.
Cn1nnnc1SC1CC(=O)N(c2ccccc2)C1=O (stereo not given)	.	.	66	.
O=C(CN(Cc1ccccc1)C(=O)CNS(=O)(=O)c1ccc(F)cc1)NCc1ccco1	.	.	.	.
Oc1ccc(CN2CCc3ccccc3C2)c2cccnc12	.	.	57	.
O=[N+]([O-])c1cc([N+](=O)[O-])c2n[nH]c(-c3ccccc3)c2c1	.	.	71	.
COc1ccc(CN2CCCC(C(=O)Nc3cccc(-n4cnnn4)c3)C2)c(C)c1C (stereo not given)	.	.	.	.
CCCCN(C(=S)Nc1cccc(C)c1C)c1c(N)n(CCC)c(=O)[nH]c1=O	.	.	.	.
OCCN1CCN(c2ncnc3sc(-c4ccccc4)cc23)CC1	.	.	62	.
O=C(c1ccccc1)c1c[nH]c(C(=O)NNc2ccccc2)c1	.	.	57	.
SMILES	CHT PAM	CHT block	T cruzi inh	PolyA inh
CCOc1ccc2oc(=O)cc(CN3CCN(Cc4ccccc4)CC3)c2c1	.	.	58	.
CC(C)(C)c1cc(NS(=O)(=O)c2ccc(Br)s2)no1	.	.	.	.
COc1ccc(Nc2nc(-c3cccs3)nc3ccccc23)cc1S(=O)(=O)N1CCOCC1	.	.	55	.
Cc1nn(C)c(C)c1CN(C(=O)C1CCC(=O)N(C2CCCCCC2)C1)C(C)C (stereo not given)	.	.	.	.
Cc1ccc(C)c(N2CCN(C(=O)C3CCCN(c4ncnc5c4nc4n5CCCCC4)C3)CC2)c1 (stereo not given)	.	-7.44	.	.
COc1cccc(NC(=O)C2CCN(c3cnccn3)CC2)c1	.	.	.	.
CN1CCC(OC(=O)c2ccccc2Cl)CC1	.	.	58	.
Cn1c(-c2ccccc2)cc2c3no[n+]([O-])c3ccc21	.	.	73	.
Nc1nc(-c2ccccn2)nc(N)c1Cc1ccccc1F	.	.	82	.
CCn1c2ccccc2c2cc(NC(=O)Cc3ccc(S(=O)(=O)N4CCOCC4)s3)ccc21	.	.	69	.
Cc1nc(NC(=O)C23CC4CC(CC(C4)C2)C3)sc1Cc1ccc2c(c1)OCO2	.	.	65	.
CN(C)CCN(C(=O)c1ccc(S(=O)(=O)N(C)c2ccccc2)cc1)c1nc2ccc(Cl)cc2s1	.	.	63	.
CC1CCN(S(=O)(=O)c2cnc[nH]2)CC1	.	.	.	.
Cc1[nH]n2c(=O)c3c(nc2c1-c1ccc(F)cc1)CCCC3	.	.	74	.
CCN1/C(=C/C=C/C=C/c2sc3ccccc3[n+]2CC)Sc2ccccc21	.	.	58	.
CCOC(=O)C1CCN(c2ncnc3c2cnn3C)CC1	.	.	.	.
Cc1ccc(CN2CCN(Cc3nc4c(s3)CCCC4)CC2CCO)cc1 (stereo not given)	.	.	56	.
Cc1ccsc1/C=C(\C(=O)c1ccc(OC(C)C)cc1)c1nc2ccccc2o1	.	.	68	.
CCCCN(CC)CCNC(=O)c1cn(-c2ccc(Cl)cc2)c(=O)c2ccccc12	.	.	68	.
CC(NC(=O)c1ccco1)C(=O)N1CCN(C(c2ccccc2)c2ccccc2)CC1 (stereo not given)	.	.	.	.
CC(=O)NC1(C(F)(F)F)NC(=O)N(CCc2ccccc2)C1=O (stereo not given)	.	.	.	.
CCCCn1c(N)c(N(CC(C)C)C(=O)c2cccc(-n3cnnn3)c2)c(=O)[nH]c1=O	.	.	.	.
COc1ccc2c(c1)sc(=N)n2C	.	.	72	.
CCOc1nc2cnccc2n(CC(=O)Nc2cccc(C)c2C)c1=O	.	.	.	.
CNC(=O)/C(C#N)=C/c1c(N2CCN(c3cccc(Cl)c3)CC2)nc2c(C)cccn2c1=O	.	.	.	.
SMILES	CHT PAM	CHT block	T cruzi inh	PolyA inh
CCc1noc(C)c1C(=O)OC(C)C(=O)Nc1cc([N+](=O)[O-])ccc1OC (stereo not given)	.	.	.	.
CCn1cc(C(=O)N2CCN(Cc3ccc4c(c3)OCO4)CC2)c(=O)c2ccc(C)nc21	.	.	.	.
CC(C)(C)OC(=O)NCCCC[C@H](NC(=O)c1nc[nH]c1C(=O)NCc1ccccc1)C(=O)OC(C)(C)C	.	.	.	.
Cn1ncc([N+](=O)[O-])c1C(=O)Nc1nc2ccccc2n1CCN1CCCCC1	.	.	.	.
Cc1ccc(N2C(=O)C3CC(c4ccccc4)=C4C5C=CC(C6C(=O)N(c7ccc(C)cc7C)C(=O)C56)C4C3C2=O)c(C)c1 (stereo not given)	.	.	59.3	.
O=C(CN1C(=O)COc2ccccc21)N(Cc1cccnc1)Cc1cccc(F)c1	.	.	71	.
CN(CCCOc1ccccc1Br)Cc1ccccc1	.	.	.	.
O=[N+]([O-])c1cc(-c2n[nH]c(-c3ccccc3)n2)cc([N+](=O)[O-])c1	.	.	72	.
O=C(COC(=O)C1CC1)Nc1ccc2c(c1)OCO2	.	.	.	.
FC(F)(F)c1cc(-c2cccs2)nc2cc(-c3cccs3)nn12	.	.	.	.
CCSc1nnc(NC(=O)C(C(F)(F)F)C(F)(F)F)s1	.	.	.	.

Source: PubChem BioAssay
